In PMC11319934 (PNAS Nexus, 2024):
pKd: −log10 of the molar value. Bridge positions count the residues as written; N and C are the ends. Square brackets hold non-standard residues; d marks the D form. Peptide text beside a SMILES is read from it. * marks the point of attachment. X1 = CN(C)c1ccc2c(-c3ccc(C(=O)*)cc3C(=O)[O-])c3ccc(=[N+](C)C)cc-3oc2c1; R5 = C=CCCC[C@@](C)(N)C(=O)O; S5 = C=CCCC[C@](C)(N)C(=O)O

Assays:
[1] = biological target: T1, His-MYC3-FLAG (His6-SUMO-MYC3(44–238)-FLAG) (Arabidopsis thaliana, UniProt Q9FIP9); test: Fluorescence anisotropy; type: binding; conditions: for fold lower Kd with His-MYC3-FLAG than that of 1: ratio of Kd of 1 to Kd of the peptide
T1 sequence (Q9FIP9 44-238): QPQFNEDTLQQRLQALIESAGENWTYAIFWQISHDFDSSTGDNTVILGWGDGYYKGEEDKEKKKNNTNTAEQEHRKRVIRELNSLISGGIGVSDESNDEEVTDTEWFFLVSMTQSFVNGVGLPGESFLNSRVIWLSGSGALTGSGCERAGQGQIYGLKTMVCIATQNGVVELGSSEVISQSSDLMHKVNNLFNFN

[2] = biological target: T2, His-EIN3-FLAG (His6-SUMO-EIN3(200–500)-FLAG) (Arabidopsis thaliana, UniProt O24606); test: Fluorescence anisotropy; type: binding
T2 sequence (O24606 200-500): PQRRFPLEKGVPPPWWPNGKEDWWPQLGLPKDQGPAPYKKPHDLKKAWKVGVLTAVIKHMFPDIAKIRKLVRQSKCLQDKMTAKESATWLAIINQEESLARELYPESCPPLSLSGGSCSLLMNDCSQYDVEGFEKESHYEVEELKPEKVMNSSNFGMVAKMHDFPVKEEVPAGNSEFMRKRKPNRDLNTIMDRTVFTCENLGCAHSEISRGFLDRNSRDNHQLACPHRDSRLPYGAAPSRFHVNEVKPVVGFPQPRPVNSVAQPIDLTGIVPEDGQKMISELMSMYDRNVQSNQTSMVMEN
Summary of the method: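 FA titration at 25°C in 20 mM Tris-HCl pH 8.0, 200 mM NaCl, 10% glycerol, 10% cOmplete EDTA-free, with 2-mercaptoethanol (EIN3/EIL1 family). Protein added dropwise to 100 nM TMR-labelled peptide; His-EIN3-FLAG titrated 0–2 µM. Anisotropy read at ex/em 543/573.5 nm. Each point is the average of three independent measurements. Apparent Kd obtained by nonlinear curve fitting.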

| Structure (SMILES) | pKd [1] | fold lower Kd with His-MYC3-FLAG than that of 1 [1] | pKd [2] |
| --- | --- | --- | --- |
| CC[C@H](C)[C@H](NC(=O)[C@H](CCCCN)NC(=O)[C@H](CO)NC(=O)[C@@H](NC(=O)[C@]1(C)CCCC=CCCC[C@](C)(NC(=O)[C@H](CCCNC(=N)N)NC(=O)[C@H](Cc2ccccc2)NC(=O)[C@H](CO)NC(=O)[C@H](CCCNC(=N)N)NC(=O)[C@H](CCCNC(=N)N)NC(=O)[C@H](CCCNC(=N)N)NC(=O)[C@H](CC(=O)O)NC(=O)[C@H](CC(C)C)NC(=O)[C@H](Cc2ccccc2)NC(=O)[C@H](CCCCN)NC(=O)[C@H](CCC(N)=O)NC(=O)[C@H](Cc2ccccc2)NC(=O)c2ccc(-c3c4ccc(=[N+](C)C)cc-4oc4cc(N(C)C)ccc34)c(C(=O)[O-])c2)C(=O)N[C@@H]([C@@H](C)CC)C(=O)N[C@@H](CCC(N)=O)C(=O)NCC(=O)N1)[C@@H](C)CC)C(=O)N[C@@H](CC(=O)O)C(=O)N1CCC[C@H]1C(=O)N[C@@H](CCC(=O)O)C(=O)N[C@H](C(=O)N[C@H](C(=O)N[C@@H](CCCCN)C(=O)N[C@@H](CO)C(=O)N[C@@H](CC(C)C)C(=O)N[C@@H](CC(C)C)C(=O)N[C@@H](C)C(=O)N[C@@H](CO)C(=O)N[C@H](C(=O)O)[C@@H](C)O)[C@@H](C)CC)[C@@H](C)CC [compound 2] (X1-FQKFLDRRRSFR[S5]IQG[S5]ISKIDPEIIKSLLAST-OH; staple 13-17) | 7.21 | 7 fold | 6.54 |
| CC[C@H](C)[C@H](NC(=O)[C@H](C)NC(=O)CNC(=O)[C@H](CCC(N)=O)NC(=O)[C@@H](NC(=O)[C@H](CC(=O)O)NC(=O)[C@H](CCCNC(=N)N)NC(=O)[C@H](Cc1ccccc1)NC(=O)[C@H](CO)NC(=O)[C@H](CCCNC(=N)N)NC(=O)[C@H](CCCNC(=N)N)NC(=O)[C@H](CCCNC(=N)N)NC(=O)[C@H](CC(=O)O)NC(=O)[C@H](CC(C)C)NC(=O)[C@H](Cc1ccccc1)NC(=O)[C@H](CCCCN)NC(=O)[C@H](CCC(N)=O)NC(=O)[C@H](Cc1ccccc1)NC(=O)c1ccc(-c2c3ccc(=[N+](C)C)cc-3oc3cc(N(C)C)ccc23)c(C(=O)[O-])c1)[C@@H](C)CC)C(=O)N[C@@H](CO)C(=O)N[C@@H](CCCCN)C(=O)N[C@H](C(=O)N[C@@H](CC(=O)O)C(=O)N1CCC[C@H]1C(=O)N[C@@H](CCC(=O)O)C(=O)N[C@]1(C)CCCC=CCCC[C@@](C)(C(=O)N[C@@H](CC(C)C)C(=O)N[C@@H](CC(C)C)C(=O)N[C@@H](C)C(=O)N[C@@H](CO)C(=O)N[C@H](C(=O)O)[C@@H](C)O)NC(=O)[C@H](CCCCN)NC(=O)[C@H]([C@@H](C)CC)NC1=O)[C@@H](C)CC [compound 3] (X1-FQKFLDRRRSFRDIQGAISKIDPE[R5]IK[S5]LLAST-OH; staple 25-28) | 6.51 | 0.67 fold | 6.22 |
